# Measurements: ChEMBL document CHEMBL5058577, “EUbOPEN Chemogenomics Library 2 (Multiplex)” (2022)
# Test system: HEK-293T
# Assay: Multiplex assay against HEK293T
# Type: toxicity, cell-based
# Details: human
# Summary of the method: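 Phenotypes for tubulin, mitochondrial mass and membrane permeability are expressed as per cents of healthy-nucleus cells. Cells were stained live at seeding with Hoechst33342, BioTracker Green Microtubule Cytoskeleton Dye, MitoTracker Red and Annexin V Alexa Fluor 680, then imaged after compound addition on a CQ1 microscope at 37°C and 5% CO2. Machine-learning gating in CellPathfinder separated Hoechst high-intensity objects from normal cells, divided normal cells by nuclear state (healthy, pyknosed, fragmented) and divided pyknosed cells into mitotic or apoptotic.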
# [1] = 12 h, 1 µM, compound concentration 1 uM, replicate 1
# [2] = 12 h, 1 µM, compound concentration 1 uM, replicate 2
# [3] = 12 h, 10 µM, compound concentration 10 uM, replicate 1
# [4] = 12 h, 10 µM, compound concentration 10 uM, replicate 2
# [5] = 24 h, 1 µM, compound concentration 1 uM, replicate 1
# [6] = 24 h, 1 µM, compound concentration 1 uM, replicate 2
# [7] = 24 h, 10 µM, compound concentration 10 uM, replicate 1
# [8] = 24 h, 10 µM, compound concentration 10 uM, replicate 2
# [9] = 48 h, 1 µM, compound concentration 1 uM, replicate 1
# [10] = 48 h, 1 µM, compound concentration 1 uM, replicate 2
# [11] = 48 h, 10 µM, compound concentration 10 uM, replicate 1
# [12] = 48 h, 10 µM, compound concentration 10 uM, replicate 2
smiles,measurement,setting,value
CCc1cc2cc(NS(=O)(=O)c3ccc(C#N)cc3)ccc2n(CC)c1=O,Population Apoptotic (%),[1],43%
same,Population Fragmented Nuclei (%),[1],8%
same,Population Healthy Nuclei (%),[1],78%
same,Population Hoechst High Intensity Objects (%),[1],9%
same,Population Membrane Permeable-Phenotype (%),[1],0%
same,Population Mitochondria Different-Phenotype (%),[1],37%
same,Population Mitotic Cells (%),[1],56%
same,Population Normal (%),[1],90%
same,Population Pyknosed Nuclei (%),[1],12%
same,Population Tubulin-Different-Phenotype (%),[1],28%
same,Total Cell Count,[1],411
same,Population Apoptotic (%),[2],40%
same,Population Fragmented Nuclei (%),[2],7%
same,Population Hoechst High Intensity Objects (%),[2],7%
same,Population Mitochondria Different-Phenotype (%),[2],64%
same,Population Mitotic Cells (%),[2],59%
same,Population Normal (%),[2],92%
same,Population Pyknosed Nuclei (%),[2],14%
same,Population Tubulin-Different-Phenotype (%),[2],29%
same,Total Cell Count,[2],338
same,Population Apoptotic (%),[3],38%
same,Population Fragmented Nuclei (%),[3],7%
same,Population Healthy Nuclei (%),[3],80%
same,Population Hoechst High Intensity Objects (%),[3],7%
same,Population Membrane Permeable-Phenotype (%),[3],0%
same,Population Mitochondria Different-Phenotype (%),[3],47%
same,Population Mitotic Cells (%),[3],61%
same,Population Normal (%),[3],92%
same,Population Pyknosed Nuclei (%),[3],12%
same,Population Tubulin-Different-Phenotype (%),[3],48%
same,Total Cell Count,[3],404
same,Population Apoptotic (%),[4],65%
same,Population Fragmented Nuclei (%),[4],6%
same,Population Healthy Nuclei (%),[4],69%
same,Population Hoechst High Intensity Objects (%),[4],16%
same,Population Mitochondria Different-Phenotype (%),[4],71%
same,Population Mitotic Cells (%),[4],34%
same,Population Normal (%),[4],83%
same,Population Pyknosed Nuclei (%),[4],23%
same,Population Tubulin-Different-Phenotype (%),[4],41%
same,Total Cell Count,[4],291
same,Population Apoptotic (%),[5],29%
same,Population Fragmented Nuclei (%),[5],8%
same,Population Healthy Nuclei (%),[5],80%
same,Population Hoechst High Intensity Objects (%),[5],5%
same,Population Membrane Permeable-Phenotype (%),[5],1%
same,Population Mitochondria Different-Phenotype (%),[5],19%
same,Population Mitotic Cells (%),[5],70%
same,Population Normal (%),[5],94%
same,Population Pyknosed Nuclei (%),[5],11%
same,Population Tubulin-Different-Phenotype (%),[5],18%
same,Total Cell Count,[5],510
same,Population Apoptotic (%),[6],43%
same,Population Fragmented Nuclei (%),[6],7%
same,Population Healthy Nuclei (%),[6],84%
same,Population Membrane Permeable-Phenotype (%),[6],0%
same,Population Mitochondria Different-Phenotype (%),[6],44%
same,Population Mitotic Cells (%),[6],56%
same,Population Pyknosed Nuclei (%),[6],7%
same,Population Tubulin-Different-Phenotype (%),[6],22%
same,Total Cell Count,[6],403
same,Population Apoptotic (%),[7],33%
same,Population Fragmented Nuclei (%),[7],9%
same,Population Healthy Nuclei (%),[7],80%
same,Population Hoechst High Intensity Objects (%),[7],6%
same,Population Membrane Permeable-Phenotype (%),[7],0%
same,Population Mitochondria Different-Phenotype (%),[7],36%
same,Population Mitotic Cells (%),[7],66%
same,Population Normal (%),[7],93%
same,Population Pyknosed Nuclei (%),[7],10%
same,Population Tubulin-Different-Phenotype (%),[7],32%
same,Total Cell Count,[7],478
same,Population Apoptotic (%),[8],63%
same,Population Fragmented Nuclei (%),[8],10%
same,Population Healthy Nuclei (%),[8],73%
same,Population Hoechst High Intensity Objects (%),[8],17%
same,Population Membrane Permeable-Phenotype (%),[8],1%
same,Population Mitochondria Different-Phenotype (%),[8],58%
same,Population Mitotic Cells (%),[8],36%
same,Population Normal (%),[8],82%
same,Population Pyknosed Nuclei (%),[8],16%
same,Population Tubulin-Different-Phenotype (%),[8],29%
same,Total Cell Count,[8],332
same,Population Apoptotic (%),[9],30%
same,Population Fragmented Nuclei (%),[9],11%
same,Population Healthy Nuclei (%),[9],81%
same,Population Hoechst High Intensity Objects (%),[9],2%
same,Population Membrane Permeable-Phenotype (%),[9],1%
same,Population Mitochondria Different-Phenotype (%),[9],11%
same,Population Mitotic Cells (%),[9],69%
same,Population Normal (%),[9],97%
same,Population Pyknosed Nuclei (%),[9],6%
same,Population Tubulin-Different-Phenotype (%),[9],13%
same,Total Cell Count,[9],878
same,Population Apoptotic (%),[10],38%
same,Population Fragmented Nuclei (%),[10],14%
same,Population Healthy Nuclei (%),[10],79%
same,Population Hoechst High Intensity Objects (%),[10],4%
same,Population Mitochondria Different-Phenotype (%),[10],23%
same,Population Mitotic Cells (%),[10],61%
same,Population Normal (%),[10],95%
same,Population Pyknosed Nuclei (%),[10],5%
same,Population Tubulin-Different-Phenotype (%),[10],12%
same,Total Cell Count,[10],608
same,Population Apoptotic (%),[11],26%
same,Population Fragmented Nuclei (%),[11],14%
same,Population Healthy Nuclei (%),[11],78%
same,Population Hoechst High Intensity Objects (%),[11],4%
same,Population Membrane Permeable-Phenotype (%),[11],1%
same,Population Mitochondria Different-Phenotype (%),[11],23%
same,Population Mitotic Cells (%),[11],73%
same,Population Normal (%),[11],95%
same,Population Pyknosed Nuclei (%),[11],6%
same,Population Tubulin-Different-Phenotype (%),[11],20%
same,Total Cell Count,[11],734
same,Population Apoptotic (%),[12],47%
same,Population Fragmented Nuclei (%),[12],16%
same,Population Healthy Nuclei (%),[12],73%
same,Population Hoechst High Intensity Objects (%),[12],10%
same,Population Mitochondria Different-Phenotype (%),[12],40%
same,Population Mitotic Cells (%),[12],52%
same,Population Normal (%),[12],89%
same,Population Pyknosed Nuclei (%),[12],9%
same,Population Tubulin-Different-Phenotype (%),[12],23%
same,Total Cell Count,[12],383
